Test results from paper PMC7161550 (British Journal of Pharmacology, 2020).
Where two headings read alike, the source gives them in different places.

Legend:
[1] = target: CYP2C8 (Homo sapiens, UniProt P10632); assay: CYP inhibition, pooled human liver microsomes; type: in vitro ADME; conditions: 0.33–99.2 μM, co‐ and pre‐incubation
Outline: (§1)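 The rate of metabolite formation was measured; testosterone was one CYP3A4 substrate. Controls: solvent vehicle, enzyme-selective inhibitors, mechanism-based inhibitors. Analysis by HPLC with online radio-detection or LC/MS/MS.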

[2] = human, 2017, cited from earlier work
[3] = target: MATE1 (Homo sapiens, UniProt Q96FL8); assay: Transporter inhibition, probe substrate accumulation; type: in vitro ADME; conditions: MDCKII cells stably transfected with MATE1
Chain of MATE1 (Q96FL8 whole entry): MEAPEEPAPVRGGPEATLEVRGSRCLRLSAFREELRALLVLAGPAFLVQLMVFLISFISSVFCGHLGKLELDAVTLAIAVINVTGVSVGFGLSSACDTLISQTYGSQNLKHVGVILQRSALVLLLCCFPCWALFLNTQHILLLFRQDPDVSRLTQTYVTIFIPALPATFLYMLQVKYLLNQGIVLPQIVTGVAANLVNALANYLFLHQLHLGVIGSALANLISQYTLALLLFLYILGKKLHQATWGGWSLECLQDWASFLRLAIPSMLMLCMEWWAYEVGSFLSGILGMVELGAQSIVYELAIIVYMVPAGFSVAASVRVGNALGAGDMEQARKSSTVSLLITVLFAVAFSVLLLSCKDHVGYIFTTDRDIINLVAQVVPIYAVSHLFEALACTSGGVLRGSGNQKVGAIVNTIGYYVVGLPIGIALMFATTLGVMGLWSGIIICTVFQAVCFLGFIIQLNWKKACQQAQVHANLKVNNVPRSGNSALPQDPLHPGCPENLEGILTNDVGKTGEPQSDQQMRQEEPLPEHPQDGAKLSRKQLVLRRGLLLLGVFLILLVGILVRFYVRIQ
Outline: (§2)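 Inhibition of probe substrate accumulation in transfected cells: CHO‑K1 for OAT1 and OCT1; HEK293 for OAT3, OATP1B1 and OATP1B3; MDCKII for OCT2, MATE1 and MATE2‑K. Each transporter's activity was confirmed with a positive control substrate or inhibitor.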

[4] = target: human OAT1 (Homo sapiens, UniProt Q4U2R8); assay: as above; type: in vitro ADME; conditions: 0.033–33.3 μM
Chain of human OAT1 (Q4U2R8 whole entry): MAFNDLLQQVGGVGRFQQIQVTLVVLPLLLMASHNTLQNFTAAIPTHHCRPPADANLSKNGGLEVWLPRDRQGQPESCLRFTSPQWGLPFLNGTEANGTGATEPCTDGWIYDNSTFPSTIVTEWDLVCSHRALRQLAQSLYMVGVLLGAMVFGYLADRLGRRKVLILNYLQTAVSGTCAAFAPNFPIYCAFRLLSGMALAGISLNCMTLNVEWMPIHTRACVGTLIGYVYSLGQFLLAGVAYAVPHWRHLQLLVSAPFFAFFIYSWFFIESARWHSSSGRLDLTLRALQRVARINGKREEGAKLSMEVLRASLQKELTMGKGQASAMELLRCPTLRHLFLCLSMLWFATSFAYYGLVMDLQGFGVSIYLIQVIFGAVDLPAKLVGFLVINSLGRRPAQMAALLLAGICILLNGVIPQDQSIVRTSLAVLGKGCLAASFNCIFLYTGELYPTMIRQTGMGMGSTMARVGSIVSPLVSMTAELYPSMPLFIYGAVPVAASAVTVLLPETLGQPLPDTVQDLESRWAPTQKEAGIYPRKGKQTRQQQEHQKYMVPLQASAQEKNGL
Outline: as §2

[5] = target: CYP1A2 (Homo sapiens, UniProt P05177); assay: CYP inhibition, pooled human liver microsomes; type: in vitro ADME; conditions: 0.33–99.2 μM, co‐ and pre‐incubation
Chain of CYP1A2 (P05177 whole entry): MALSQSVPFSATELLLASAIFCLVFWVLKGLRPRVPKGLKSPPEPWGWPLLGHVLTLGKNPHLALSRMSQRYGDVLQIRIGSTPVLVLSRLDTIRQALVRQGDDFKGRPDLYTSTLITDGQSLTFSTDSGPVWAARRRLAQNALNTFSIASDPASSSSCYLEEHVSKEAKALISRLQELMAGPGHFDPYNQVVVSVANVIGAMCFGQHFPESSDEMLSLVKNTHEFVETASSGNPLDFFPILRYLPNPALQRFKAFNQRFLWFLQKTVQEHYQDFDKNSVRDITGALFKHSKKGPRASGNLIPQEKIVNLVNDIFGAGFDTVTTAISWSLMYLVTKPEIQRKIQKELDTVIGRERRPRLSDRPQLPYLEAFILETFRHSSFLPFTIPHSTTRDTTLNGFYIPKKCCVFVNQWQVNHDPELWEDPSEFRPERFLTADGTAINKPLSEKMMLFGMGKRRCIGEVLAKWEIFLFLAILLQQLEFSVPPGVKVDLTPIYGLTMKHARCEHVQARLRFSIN
Outline: as §1

[6] = target: CYP2B6 (Homo sapiens, UniProt P20813); assay: CYP inhibition, pooled human liver microsomes; type: in vitro ADME; conditions: 0.33–99.2 μM, co‐ and pre‐incubation
Chain of CYP2B6 (P20813 whole entry): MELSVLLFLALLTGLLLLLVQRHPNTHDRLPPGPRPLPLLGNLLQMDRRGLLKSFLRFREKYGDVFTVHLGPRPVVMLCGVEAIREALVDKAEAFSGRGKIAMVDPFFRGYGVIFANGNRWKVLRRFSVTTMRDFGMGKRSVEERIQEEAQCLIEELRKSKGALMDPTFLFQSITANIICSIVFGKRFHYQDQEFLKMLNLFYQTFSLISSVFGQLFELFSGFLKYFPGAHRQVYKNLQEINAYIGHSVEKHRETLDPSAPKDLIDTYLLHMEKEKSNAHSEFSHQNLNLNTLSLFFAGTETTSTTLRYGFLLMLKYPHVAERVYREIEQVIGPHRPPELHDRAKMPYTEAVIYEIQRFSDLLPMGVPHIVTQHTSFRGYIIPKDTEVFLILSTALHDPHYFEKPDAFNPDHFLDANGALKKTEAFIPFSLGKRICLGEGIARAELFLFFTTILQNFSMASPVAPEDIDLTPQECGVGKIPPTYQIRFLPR
Outline: as §1

[7] = target: T1, rat brain fatty acid amide hydrolase (FAAH) (Rattus norvegicus, UniProt P97612); type: biochemical
T1 sequence (P97612 1-579): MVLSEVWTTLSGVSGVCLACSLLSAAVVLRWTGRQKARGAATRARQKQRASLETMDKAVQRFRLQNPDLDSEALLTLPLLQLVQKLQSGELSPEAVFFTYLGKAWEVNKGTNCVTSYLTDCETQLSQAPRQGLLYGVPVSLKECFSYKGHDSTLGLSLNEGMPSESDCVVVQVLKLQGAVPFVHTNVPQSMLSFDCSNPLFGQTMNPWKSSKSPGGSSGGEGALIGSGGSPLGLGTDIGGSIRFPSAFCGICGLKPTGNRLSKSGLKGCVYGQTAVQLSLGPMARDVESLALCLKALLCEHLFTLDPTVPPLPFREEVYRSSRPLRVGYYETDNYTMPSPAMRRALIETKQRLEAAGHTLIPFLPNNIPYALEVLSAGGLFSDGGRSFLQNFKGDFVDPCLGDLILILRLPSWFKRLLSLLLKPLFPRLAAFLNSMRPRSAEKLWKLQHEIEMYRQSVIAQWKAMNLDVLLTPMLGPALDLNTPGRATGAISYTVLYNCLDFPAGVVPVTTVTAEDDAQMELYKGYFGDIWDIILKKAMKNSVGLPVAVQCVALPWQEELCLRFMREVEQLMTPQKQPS
Outline: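 Rat brain membranes from Wistar rats, 10 μg protein, in 1 mM EDTA, 10 mM Tris, pH 7.6. Test compound at 1 nM–10 μM, pre-incubated with enzyme 5–60 min, or reaction started with enzyme when not pre-incubated. Substrate 2 μM AEA + 5 nM 3H‑AEA + 0.1% fatty acid-free BSA, 30 min at room temperature with agitation. Charcoal stop; supernatant 3H‑ethanolamine counted. Blank and vehicle controls; IC50 from normalized variable-slope sigmoidal fit.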

[8] = Plasma and brain levels of BIA 10‐2474 and PF‐04457845 in mice; type: in vivo; conditions: mouse; for Tmax / half-life / AUC(0-t) / Cmax: po
[9] = GLP rat toxicology studies; type: in vivo; conditions: 100 mg·kg^−1, assuming brain:plasma ratio of 1:5
[10] = system: SHRSP; assay: Stroke‐prone spontaneously hypertensive rats; type: in vivo, rat; conditions: 30 mg·kg^−1 p.o. daily
Outline: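 SHRSP rats on stroke-prone diet with high-salt intake, n = 30 per group, received daily oral 0.2% HPMC vehicle or test compound at 30 mg·kg−1 in 0.2% HPMC (4 ml·kg−1). Normal-diet, tap-water controls (n = 10) received vehicle. Dosing continued until about half of either treated group had died; surviving rats' brains were examined histologically.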

[11] = Protein binding to cell homogenates; type: in vitro ADME; conditions: 500 μg·ml^−1 of protein
[12] = brain (without cerebellum), 0.3 mg/kg

Chain of CYP2C8 (P10632 whole entry): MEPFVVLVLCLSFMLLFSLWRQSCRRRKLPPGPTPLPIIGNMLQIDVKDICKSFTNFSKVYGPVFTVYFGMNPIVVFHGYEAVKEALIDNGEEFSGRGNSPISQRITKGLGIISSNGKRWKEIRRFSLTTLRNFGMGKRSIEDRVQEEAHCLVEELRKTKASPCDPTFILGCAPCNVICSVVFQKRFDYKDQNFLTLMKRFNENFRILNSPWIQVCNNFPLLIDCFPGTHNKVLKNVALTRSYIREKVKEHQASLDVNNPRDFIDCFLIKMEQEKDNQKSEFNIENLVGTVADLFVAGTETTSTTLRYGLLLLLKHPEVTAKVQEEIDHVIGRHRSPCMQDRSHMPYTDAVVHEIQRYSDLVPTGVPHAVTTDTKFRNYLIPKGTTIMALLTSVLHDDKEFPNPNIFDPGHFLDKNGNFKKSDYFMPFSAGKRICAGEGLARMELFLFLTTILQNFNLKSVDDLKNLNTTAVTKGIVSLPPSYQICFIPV

CN(C(=O)n1cnc(-c2ccc[n+]([O-])c2)c1)C1CCCCC1 [BIA 10‐2474, 3‐(1‐(cyclohexyl (methyl)carbamoyl)‐1H‐imidazol‐4‐yl)pyridine 1‐oxide]
inhibitory effect on CYP2C8 [1]: did not exhibit any inhibitory effects | maximum plasma exposure in the clinic ([2]; 50 mg ref Rocha et al.): around 2 μM | maximum plasma exposure in the clinic ([2]; 100 mg ref Rocha et al.): ~6 µM | inhibition at 10 μg·ml^−1 [3]: 24% | effect on OAT1‐mediated probe substrate accumulation [4]: did not influence | inhibitory effect on CY1A2 [5]: did not exhibit any inhibitory effects | inhibitory effect on CYP2B6 [6]: did not exhibit any inhibitory effects | IC50 ([7]; IC50 [95% CI], pre‐incubation 0 min): 1.13 µM | IC50 ([7]; IC50 [95% CI], pre‐incubation 5 min): 1.18 µM | IC50 ([7]; IC50 [95% CI], pre‐incubation 15 min): 0.626 µM | IC50 ([7]; IC50 [95% CI], pre‐incubation 30 min): 0.424 µM | IC50 ([7]; IC50 [95% CI], pre‐incubation 45 min): 0.36 µM | IC50 ([7]; IC50 [95% CI], pre‐incubation 60 min): 0.398 µM | IC50 ([7]; IC50 values over all pre‐incubation times, rat brain membranes): 0.36 to 1.13 µM | IC50 fold higher than those for JNJ‐42165279 ([7]; rat brain membranes): 2–4 fold | Brain AUClast ([8]; 0.1 mg·kg^−1 p.o.): 11.3 ng·h/g | Brain C max ([8]; 0.1 mg·kg^−1 p.o.): 5.3 ng/g | maximum level in brain ([8]; 0.1 mg·kg^−1 p.o., equivalent of 5.3 ng·g^−1): 18 nM | maximum level in plasma ([8]; 0.1 mg·kg^−1 p.o., equivalent of 33.0 ng·ml^−1): 109 nM | Brain AUClast ([8]; 0.3 mg·kg^−1 p.o.): 60.8 ng·h/g | Brain C max ([8]; 0.3 mg·kg^−1 p.o.): 21.6 ng/g | Tmax ([8]; brain (without cerebellum), 0.1 mg/kg): 1 h | Tmax [8, 12]: 1 h | half-life [8, 12]: 1.75 h | AUC(0-t) ([8]; plasma, 0.1 mg/kg): 110 ng·h/mL | Cmax ([8]; plasma, 0.1 mg/kg): 33 ng/mL | Tmax ([8]; plasma, 0.1 mg/kg): 1 h | half-life ([8]; plasma, 0.1 mg/kg): 2.2 h | AUC(0-t) ([8]; plasma, 0.3 mg/kg): 338 ng·h/mL | Cmax ([8]; plasma, 0.3 mg/kg): 104 ng/mL | Tmax ([8]; plasma, 0.3 mg/kg): 1 h | half-life ([8]; plasma, 0.3 mg/kg): 1.9 h | maximum brain concentrations (suggested) [9]: around 20 μM | effect on mortality rate compared with vehicle ([10]; log‐rank test P = .1882): no effect | surviving rats with haemorrhage in the hippocampus and dorsal cortex ([10]; vehicle three of the 14): Three of the 17

O=C(Nc1cccnn1)N1CCC(=Cc2cccc(Oc3ccc(C(F)(F)F)cn3)c2)CC1 [PF‐04457845]
mean % free fraction ± SD [11]: 28.0 ± 3.9% | IC50 ([7]; read-out: IC50 [95% CI], pre‐incubation 0 min): 0.0039 µM | IC50 ([7]; read-out: IC50 [95% CI], pre‐incubation 5 min): 0.0028 µM | IC50 ([7]; read-out: IC50 [95% CI], pre‐incubation 15 min): 0.0015 µM | IC50 ([7]; read-out: IC50 [95% CI], pre‐incubation 30 min): 0.0027 µM | IC50 ([7]; read-out: IC50 [95% CI], pre‐incubation 45 min): 0.0027 µM | IC50 ([7]; read-out: IC50 [95% CI], pre‐incubation 60 min): 0.002 µM | Plasma AUClast ([8]; 0.03 mg·kg^−1 p.o.): 4.3 ng·h/mL | Plasma C max ([8]; 0.03 mg·kg^−1 p.o.): 1.3 ng/mL | Plasma t max ([8]; 0.03 mg·kg^−1 p.o.): 2 h | detection in the brain ([8]; 0.03 mg·kg^−1 p.o.): not detectable | Brain AUClast ([8]; 0.1 mg·kg^−1 p.o.): 22.9 ng·h/g | Brain C max ([8]; 0.1 mg·kg^−1 p.o.): 3.7 ng/g | Brain t max ([8]; 0.1 mg·kg^−1 p.o.): 2 h | Plasma AUClast ([8]; 0.1 mg·kg^−1 p.o.): 238.3 ng·h/mL | Plasma C max ([8]; 0.1 mg·kg^−1 p.o.): 38.3 ng/mL | Plasma t max ([8]; 0.1 mg·kg^−1 p.o.): 2 h | brain levels, fold lower than in plasma ([8]; 0.1 mg·kg^−1 p.o.): approximately 10 fold
